Hits are enriched below; roughly 2.9% of the tested compounds scored in any of these assays.
FAS TE block = FAS thioesterase (human) inhibition; 360,000 compounds, 0.67% hits; AID 602261; inhibition, % at 15 µM; P49327; recombinant FAS-TE, OMFH fluorogenic substrate, fluorescence endpoint;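 active = compounds whose normalised, plate-corrected inhibition of enzyme fluorescence in the single-dose primary screen is 50% or more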
Arrestin-AP2 inh = blocks beta-arrestin peptide binding to AP2 adaptin; FITC-arrestin peptide / GST-AP2 beads, flow cytometry; AP2 beta2 appendage carries R879A mutation; inhibition, % at 10 µM; 340,000 compounds, 0.31% hits; AID 504490;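 active = inhibition above a set limit, near 3 SD of compounds lacking own fluorescence, cut at about 54% in these data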
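Measured by: flow cytometry, FL1 (488/535 nm); Material: AP2 appendage R879A on GSH beads; Evaluation: percent response; Timing: pre-incubation 12 min, peptide binding 1 h, room temperature; Also added: 50 nM FITC-arrestin peptide; Medium: PBS with 0.05% Tween 20 and 0.1% BSA.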
CendR NRP1 mod = modulators of CendR peptide binding to human neuropilin-1. FAM-RPARPAR peptide binding to NRP-1, fluorescence polarization. inhibition, % at 25 µM. 360,000 compounds, 0.85% hits. AID 602438;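 active = inhibition or corrected inhibition above about 18%, plus a signal ratio from 0.5 to 1.5, limit read from the data, passing the limit was not always enough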
Target sequence (O14786 whole entry, looked up): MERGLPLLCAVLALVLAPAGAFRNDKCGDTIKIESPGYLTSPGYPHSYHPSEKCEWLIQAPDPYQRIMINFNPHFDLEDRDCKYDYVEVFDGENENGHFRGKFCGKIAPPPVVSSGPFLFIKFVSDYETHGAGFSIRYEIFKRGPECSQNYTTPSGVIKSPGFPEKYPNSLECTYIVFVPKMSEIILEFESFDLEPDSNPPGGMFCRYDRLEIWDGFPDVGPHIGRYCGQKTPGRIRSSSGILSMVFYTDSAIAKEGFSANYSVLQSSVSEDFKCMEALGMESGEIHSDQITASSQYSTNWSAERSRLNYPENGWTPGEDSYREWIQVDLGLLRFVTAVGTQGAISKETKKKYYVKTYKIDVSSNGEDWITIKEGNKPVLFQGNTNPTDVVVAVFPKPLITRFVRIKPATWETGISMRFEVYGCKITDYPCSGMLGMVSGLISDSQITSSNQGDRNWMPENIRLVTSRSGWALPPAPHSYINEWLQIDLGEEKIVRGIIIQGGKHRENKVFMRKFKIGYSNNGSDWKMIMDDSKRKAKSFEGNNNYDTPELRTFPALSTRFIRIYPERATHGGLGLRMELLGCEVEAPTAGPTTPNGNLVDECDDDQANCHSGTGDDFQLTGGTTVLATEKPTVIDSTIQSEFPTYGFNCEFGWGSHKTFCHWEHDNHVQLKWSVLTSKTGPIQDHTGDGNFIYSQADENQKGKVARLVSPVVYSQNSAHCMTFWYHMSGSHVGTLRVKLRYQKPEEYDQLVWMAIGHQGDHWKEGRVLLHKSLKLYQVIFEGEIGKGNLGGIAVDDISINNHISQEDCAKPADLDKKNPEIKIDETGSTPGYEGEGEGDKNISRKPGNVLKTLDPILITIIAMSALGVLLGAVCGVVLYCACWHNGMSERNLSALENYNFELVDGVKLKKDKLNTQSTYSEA
ADAM10 inh = inhibitors of human ADAM10; inhibition, % at 7 µM; O14672; AID 720582; recombinant ADAM10, EDANS/DABCYL FRET peptide cleavage, 3 h; 370,000 compounds, 0.62% hits;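 active = inhibition above a per-campaign cutoff equal to the mean of compounds falling between control-based bounds plus 3 SD, cut at about 20% in these data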
ADAM17 inh = ADAM17 inhibition, QFRET primary screen | P78536 | recombinant ADAM17, EDANS/DABCYL FRET peptide cleavage | inhibition, % at 6.95 µM | 370,000 compounds, 0.83% hits | AID 720648;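 active = inhibition above the mean of compounds lying between control limits plus 3 SD, set per campaign, cut at about 8.5% in these data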
CaV13 ICDI inh = Disruptors of the CACNA1D IQ motif to Ca2+-dependent inactivation inhibitor domain association, primary screening, Förster resonance energy transfer in intact living …; AID 743397; HEK cells, CFP/YFP FRET ICDI-IQ, plate reader, 10 min; percent FRET-ratio fall versus neutral wells; inhibition, % at 12.3 µM; 340,000 compounds, 0.098% hits;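 active = mean replicate inhibition of at least 30% and at least 1% of replicates passing that level; inconclusive = only one of the two criteria is met; inactive = neither criterion is met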
FAS-TE conf = confirmation of human fatty acid synthase thioesterase inhibitors. shares compounds with FAS TE block. recombinant FAS-TE, OMFH fluorogenic substrate, fluorescence. inhibition, % at 15 µM. 2,300 compounds, 45% hits. AID 624325;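 active = compounds inhibiting the enzyme by at least 50% at 15 µM in any one of the replicates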
Of the large screens only hits and unclear results are named; the others gave an inactive call (follow-up assays come after a bar, where shown).

CCOc1ccccc1N1CCN(C(=S)NC(=O)C23CC4CC(CC(C4)C2)C3)CC1	FAS TE block 51 | FAS-TE conf inactive
COc1ccc(CC(=O)N2CCC(n3nccc3NC(=O)C3CC3)CC2)cc1	none
O=C(NCc1ccco1)C12CN(Cc3ccccc3)CC1C(c1cccc([N+](=O)[O-])c1)=NO2 (stereo not given)	FAS TE block 54 | FAS-TE conf inactive
COc1ccc2c(c1)OC[C@H]1[C@H]2N2C(=O)c3cc(Br)ccc3NC(=O)[C@@]2(C)[C@H]1c1ccccc1	FAS TE block 86 (no result: ADAM10 inh, ADAM17 inh, CaV13 ICDI inh) | FAS-TE conf inactive
CCOc1ccc(S(=O)(=O)c2c(C(=O)c3ccccc3)cnc3cc4c(cc23)OCCO4)cc1	FAS TE block 80 | FAS-TE conf inactive
O=C(NNc1c(Cl)cc(Cl)cc1Cl)c1cccc([N+](=O)[O-])c1	FAS TE block 55.2 | FAS-TE conf 58.0
COC(=O)[C@]12C[C@H](CC(=O)NCC3CCCCC3)C(=O)N(Cc3cccc4ccccc34)C1=C[C@H](C(C)C)O[C@@H]2C1CC1	none (no result: FAS TE block, Arrestin-AP2 inh, CendR NRP1 mod, CaV13 ICDI inh)
COc1ccc(NC(=O)/C(=C\c2ccco2)NC(=O)c2ccco2)cc1	none
COc1cccc(CNC(=O)[C@H]2CCCN2C(=O)[C@H]2CCCN2C(=O)c2cccc(F)c2)c1	none (no result: FAS TE block, Arrestin-AP2 inh, CendR NRP1 mod)
Cc1cccc(C(=O)N[C@@H]2CC[C@@]34CCCN3C(=O)CCC[C@H]4[C@H]2C)c1	none (no result: FAS TE block, Arrestin-AP2 inh, CendR NRP1 mod, CaV13 ICDI inh)
COc1ccc(NC(=O)CSc2cccc3cccnc23)c(OC)c1	none
COc1ccccc1NC(=O)CN1CCN(CC(=O)Nc2ccc(Cl)c(C(F)(F)F)c2)CC1	none
COc1ccc([C@@H]2[C@@H]3C(=O)N(C(C)(C)C)C(=O)[C@@H]3[C@]3(Cc4ccc(Cl)cc4)C(=O)N(c4ccc(C)cc4)C(=O)N23)cc1	FAS TE block 91.6 | FAS-TE conf inactive
COC(=O)c1cc(C(c2ccccc2O)C2CCC(C)(C)O2)n2ccccc12 (stereo not given)	none (no result: FAS TE block, Arrestin-AP2 inh, CendR NRP1 mod, CaV13 ICDI inh)
CC(C)(C)C(=O)Nc1nc(C2CCCN2S(=O)(=O)c2ccc(Cl)cc2)cs1 (stereo not given)	FAS TE block 55 (no result: CaV13 ICDI inh) | FAS-TE conf 65
CCc1cccc(CC)c1NC(=O)COC(=O)c1cccc(S(=O)(=O)N2CCc3ccccc3C2)c1	none
COC(=O)N1C(=O)[C@](CC(C)C)(c2ccccc2)N1C(=O)OC	FAS TE block 85.3 | FAS-TE conf 87.8
Cc1nnc2n(Cc3ccccc3)c(=O)c3c4c(sc3n12)COC(C(C)C)C4 (stereo not given)	FAS TE block 55 (no result: CaV13 ICDI inh) | FAS-TE conf inactive
Cc1ccc(Cl)cc1N1CCN(C(c2ccc(C#N)cc2)c2nnnn2C2CCCC2)CC1 (stereo not given)	FAS TE block 69 (no result: CaV13 ICDI inh) | FAS-TE conf inactive
Cc1cccc(NC(=O)CSc2nsc(SCC(=O)Nc3cccc(C)c3)c2C#N)c1	none
COc1ccc(NC(=O)CN(Cc2ccccc2)Cc2ccccc2)cc1S(N)(=O)=O	none
COc1ccc([C@@H]2[C@@H]3C(=O)N(C(C)(C)C)C(=O)[C@@H]3[C@]3(Cc4ccc(Cl)cc4)C(=O)N(c4cccc(C)c4)C(=O)N23)cc1	FAS TE block 82.8 | FAS-TE conf inactive
O=S(=O)(c1sccc1Br)n1c(CN2CCOCC2)nc2ccccc21	none (no result: FAS TE block, Arrestin-AP2 inh, CendR NRP1 mod, CaV13 ICDI inh)
CC(=O)N1CCN(c2ccc([N+](=O)[O-])cc2)CC1	none
COCCNC(=O)C1(C)CCCN(Cc2ccc3ccccc3c2Br)C1 (stereo not given)	none (no result: Arrestin-AP2 inh)
COC(=O)[C@]1(Cc2ccccc2)N[C@H](c2ccc(-c3ccc(F)cc3)cc2)[C@@H]2C(=O)N(C)C(=O)[C@@H]21	FAS TE block 85.4 | FAS-TE conf inactive
CCN1C(=O)[C@H]2[C@@H](c3ccc(-c4ccc(OC)cc4)c(OC)c3)N3CCCC[C@@]3(C(=O)OC)[C@H]2C1=O	FAS TE block 70 | FAS-TE conf inactive
COCCCNC(=O)C[C@H]1C[C@@]2(C(=O)OC)C(=C[C@H](COCc3ccccc3)O[C@@H]2C)N(CCC2=CCCCC2)C1=O	none (no result: FAS TE block, Arrestin-AP2 inh, CendR NRP1 mod)
COC(=O)c1ccccc1NC(=S)N(Cc1ccc2c(c1)OCO2)Cc1cc2cccc(C)c2[nH]c1=O	FAS TE block 83.0 | FAS-TE conf inactive
CCOc1ccc(S(=O)(=O)Nc2ccc(C(=O)N/N=C/c3c(C)nn(-c4ccccc4)c3N3CCCC3)cc2)cc1	FAS TE block 55, CendR NRP1 mod 21 | FAS-TE conf inactive
COC(=O)[C@@]12CCCCC=C1N(CCc1ccc(Cl)cc1)C(=O)[C@H]2CC(=O)NCC1CCCCC1	none (no result: FAS TE block, Arrestin-AP2 inh, CendR NRP1 mod, CaV13 ICDI inh)
COC(=O)c1cc(NC(=S)NCc2ccc(Cl)cc2)cc(C(=O)OC)c1	FAS TE block 51 | FAS-TE conf inactive
C=CCC[C@@H](Cc1ccc(F)cc1)C(=O)OC[C@@H](Cc1c[nH]c2ccccc12)NC(=O)[C@@H](CC=C)CC(=O)N[C@@H](CO)Cc1ccccc1	none
COC(=O)CCCC1=CC2=C(c3ccccc3)C(=O)C(C)(OC(=O)C3CCCC3)C(=O)C2=CN1CCCCO (stereo not given)	none
N#Cc1cc(-c2ccc(Cl)cc2)cn(Cc2c(Cl)cccc2Cl)c1=O	FAS TE block 62 | FAS-TE conf inactive
O=C(O)c1ccc(N=Nc2c(O)[nH]c3ccc(Br)cc23)cc1	none
O=C(Nc1cc(S(=O)(=O)N2CCOCC2)ccc1O)c1ccc2c(c1)S(=O)(=O)c1ccccc1C2=O	FAS TE block 57 | FAS-TE conf inactive
O=C(c1ccc([N+](=O)[O-])cc1)N1CCC(Cc2ccccc2)CC1	FAS TE block 59.0 | FAS-TE conf 54.2
CSCC[C@H](NC(=O)c1ccc(Cl)c([N+](=O)[O-])c1)c1nc2ccccc2[nH]1	FAS TE block 59.2 | FAS-TE conf 63.6
CNC(=O)C1CCN(S(=O)(=O)c2c(C)noc2/C=C/N(C)C)CC1	none
CCN1C(=O)[C@H]2[C@@H](c3ccc(-c4ccc5c(c4)OCO5)c(OC)c3)N[C@@](Cc3ccccc3)(C(=O)OC)[C@H]2C1=O	FAS TE block 90.8 | FAS-TE conf inactive
Cc1ccc(Oc2cccc3c2S(=O)(=O)N([C@H](C)c2ccccc2)C[C@@H](COCc2ccccc2)O3)cc1	none (no result: FAS TE block, Arrestin-AP2 inh, CendR NRP1 mod)
C#CCN1CC(COCCCC)Oc2cccc(Oc3ccc(C(C)(C)C)c(C)c3)c2S1(=O)=O (stereo not given)	none (no result: FAS TE block, Arrestin-AP2 inh, CendR NRP1 mod)
CCOC(=O)N[C@H](C(=O)N1CCC[C@H]1C(=O)NC1CCCC1)c1ccccc1	none (no result: FAS TE block, Arrestin-AP2 inh, CendR NRP1 mod)
O=C(Nc1nnc(-c2ccc(F)cc2)o1)c1cccc([N+](=O)[O-])c1	FAS TE block 56 | FAS-TE conf 54
C[C@@H]1OC(C2CCCCC2)N(C)[C@H]2C[C@H]3c4[nH]c5ccccc5c4CCN3C[C@@H]12 (stereo not given in full)	none (no result: Arrestin-AP2 inh)
COc1ccc(COC[C@H](C)N2C[C@@H](C)[C@H](CN(C)S(=O)(=O)c3ccc(F)cc3)OCCCC[C@H](C)Oc3ccc(NC(=O)Nc4ccccc4)cc3C2=O)cc1	none (no result: FAS TE block, Arrestin-AP2 inh, CendR NRP1 mod, CaV13 ICDI inh)
CCOc1ccc(-n2c(SCC(=O)Nc3cccc4ccccc34)nnc2-c2cccs2)cc1	none (no result: FAS TE block, Arrestin-AP2 inh, CendR NRP1 mod, CaV13 ICDI inh)
